The nature of data set [1]: Substrate activity at PYSOCA in human CMEC/D3 cells assessed as transporter-mediated drug uptake measured for 2 mins at 37degC in presence of varenicline. The class given is ADME, cell-based.
Data set [2] in a line: Substrate activity at PYSOCA in human CMEC/D3 cells assessed as transporter-mediated drug uptake measured for 2 mins at 37degC in presence of MPP+. The class given is ADME, cell-based.
Data set [3] concerns the target Histone deacetylase (Homo sapiens) (UniProt Q13547+O15379+Q9UBN7+Q92769+Q9UQL6+Q8WUI4+Q9BY41+Q96DB2+P56524+Q9UKV0+Q969S8). Description: Time-dependent inhibition of HDAC in human HeLaS3 cells assessed as increase in histone H3K9 acetylation at 10 uM by immunoblot analysis. The class given is cell-based. (In general: A western blot detects proteins with antibodies after separation by electrophoresis.)

The nature of data set [4]: Substrate activity at PYSOCA in human CMEC/D3 cells assessed as transporter-mediated drug uptake measured for 2 mins at 37degC in presence of memantine. The data set is classed as ADME, cell-based.
Another data set addresses Histone deacetylase 2 (Homo sapiens, UniProt Q92769). Description: Inhibition of recombinant human C-terminal FLAG-tagged HDAC2 expressed in baculovirus infected Sf9 insect cells using HDAC substrate 3 measured after 30 mins by fluorescence assay.
Data set [5] concerns the target T1, Protein deacetylase HDAC6 (Homo sapiens) (UniProt Q9UBN7).
T1 sequence (whole entry): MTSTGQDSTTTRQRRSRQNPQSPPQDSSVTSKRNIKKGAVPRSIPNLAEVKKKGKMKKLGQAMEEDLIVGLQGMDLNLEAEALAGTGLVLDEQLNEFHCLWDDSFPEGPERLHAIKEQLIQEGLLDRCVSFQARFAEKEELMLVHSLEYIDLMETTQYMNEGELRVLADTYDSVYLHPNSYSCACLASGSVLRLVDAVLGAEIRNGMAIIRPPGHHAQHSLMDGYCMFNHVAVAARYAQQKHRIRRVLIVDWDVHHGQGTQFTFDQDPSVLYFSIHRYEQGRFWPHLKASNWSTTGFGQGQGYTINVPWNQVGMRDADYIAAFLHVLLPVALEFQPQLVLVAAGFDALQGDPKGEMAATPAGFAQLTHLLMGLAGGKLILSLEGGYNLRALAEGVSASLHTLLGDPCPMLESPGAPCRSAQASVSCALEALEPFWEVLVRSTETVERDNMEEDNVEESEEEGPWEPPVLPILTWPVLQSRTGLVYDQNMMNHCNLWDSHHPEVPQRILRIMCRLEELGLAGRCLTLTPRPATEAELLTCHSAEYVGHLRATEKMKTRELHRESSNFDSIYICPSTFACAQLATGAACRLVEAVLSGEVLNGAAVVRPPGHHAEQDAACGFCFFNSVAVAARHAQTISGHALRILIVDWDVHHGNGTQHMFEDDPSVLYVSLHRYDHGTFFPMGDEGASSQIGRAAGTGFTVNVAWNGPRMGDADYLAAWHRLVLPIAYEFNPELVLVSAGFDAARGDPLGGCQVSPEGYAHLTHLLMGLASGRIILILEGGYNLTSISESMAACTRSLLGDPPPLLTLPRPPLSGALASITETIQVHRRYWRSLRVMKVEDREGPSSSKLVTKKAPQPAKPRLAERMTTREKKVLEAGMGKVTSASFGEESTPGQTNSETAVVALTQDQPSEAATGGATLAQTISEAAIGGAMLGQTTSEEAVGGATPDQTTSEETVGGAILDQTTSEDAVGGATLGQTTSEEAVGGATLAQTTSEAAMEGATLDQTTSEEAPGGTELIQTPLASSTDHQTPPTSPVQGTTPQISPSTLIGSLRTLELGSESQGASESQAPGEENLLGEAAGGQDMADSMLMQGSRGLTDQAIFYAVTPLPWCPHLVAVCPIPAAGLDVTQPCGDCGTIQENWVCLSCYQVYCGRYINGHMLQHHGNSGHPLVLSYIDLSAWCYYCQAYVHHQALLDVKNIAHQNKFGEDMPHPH
Description: Inhibition of recombinant human HDAC6 expressed in baculovirus infected insect cells at 30 uM using HDAC substrate 3 measured after 30 mins by fluorescence assay relative to control.

In the next data set the test system is PYSOCA. As to the kind of experiment: Substrate activity at PYSOCA in human CMEC/D3 cells assessed as Km for transporter-mediated drug uptake measured for 2 mins at 37degC. The data set is classed as ADME, cell-based. The conditions noted are these: hCMEC/D3 cells. In a few lines:
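Uptake by hCMEC/D3 cells measured over a range of concentrations at 37 °C for 2 min. Km and Vmax were obtained by fitting to Eq. 1. Mean ± S.E., n = 4.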

A short description of data set [6]: Blood brain barrier permeability in Wistar rat brain at 20 uM by LC-MS/MS analysis. The class given is ADME, tissue-based. In a few lines:
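Right cerebral hemisphere of rat perfused with buffer containing test agent (20 µM) at 4.9 mL/min for 1 min.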

Data set [7] in a line: Substrate activity at PYSOCA in human CMEC/D3 cells assessed as transporter-mediated drug uptake measured for 2 mins at 37degC in presence of choline. The data set is classed as ADME, cell-based.
Data set [8] in a line: Substrate activity at PYSOCA in human CMEC/D3 cells assessed as transporter-mediated drug uptake measured for 2 mins at 37degC in presence of TEA. The class given is ADME, cell-based.
Data set [9] can be described thus: Substrate activity at PYSOCA in human CMEC/D3 cells assessed as transporter-mediated drug uptake measured for 1 min at 37degC in presence of NH4Cl under intracellular acidification condition. The data set is classed as ADME, cell-based. In a few lines:
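hCMEC/D3 cells were pretreated in transport buffer with or without 30 mM NH4Cl. Uptake was then measured at 37 °C for 1 min with or without 30 mM NH4Cl (Control, Pre and Acute conditions). Mean ± S.E., n = 4.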

Calls of active or inactive are those of the source. The calls are words filed in the database; no cut-off is given here. Bounds are passed on as bounds.

By IC50 is commonly meant the concentration at which inhibition is half-maximal. Usually inhibition stands for the percentage by which the read-out fell short of the control. Usually Km stands for the concentration of substrate that gives half-maximal velocity.

Chain of Histone deacetylase 2 (Q92769 whole entry): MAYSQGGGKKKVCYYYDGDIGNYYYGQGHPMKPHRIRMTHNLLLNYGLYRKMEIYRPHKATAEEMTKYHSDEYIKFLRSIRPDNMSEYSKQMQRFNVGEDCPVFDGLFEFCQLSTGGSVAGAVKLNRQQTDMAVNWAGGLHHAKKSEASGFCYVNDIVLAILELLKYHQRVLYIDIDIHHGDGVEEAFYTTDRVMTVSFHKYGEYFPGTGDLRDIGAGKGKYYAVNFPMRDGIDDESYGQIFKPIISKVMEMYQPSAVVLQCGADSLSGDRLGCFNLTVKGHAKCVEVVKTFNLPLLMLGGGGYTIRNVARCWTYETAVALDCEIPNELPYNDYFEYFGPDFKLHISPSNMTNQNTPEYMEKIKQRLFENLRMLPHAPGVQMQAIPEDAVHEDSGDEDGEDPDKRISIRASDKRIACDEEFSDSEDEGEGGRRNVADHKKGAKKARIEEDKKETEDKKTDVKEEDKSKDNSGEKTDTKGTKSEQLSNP

Consider `COc1ccc(CN(CCN(C)C)c2ccc(C(=O)Nc3ccccc3N)cn2)cc1`, for which the Activity result is on record as “Not Active” in data set [1]; “Active” in data set [2]; “Not Active” in data set [4]; “Active” in data set [7]; “Active” in data set [8]; “Active” in data set [9]. The TDI entry in data set [3] is “Active”. The IC50 on Histone deacetylase 2 was 5.5 µM. Besides, the inhibition in data set [5] is less than 10%. In the data set on PYSOCA, the Km at 2 min worked out at 326 µM. In addition, the pBBB in [6] worked out at 42.4 microL/min/g.
